Activity calls are given as the source filed them. No cut-off for these calls is given here.
Columns and labels:
Staphylococcus aureus = experiment: Antibacterial activity against Staphylococcus aureus ATCC 25923 at 100 ug/mL after 24 hrs by disk diffusion method; assay type: functional; conditions: ATCC 25923, 24 h, read-out: DIZ
In short: (§1)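 Paper-disc diffusion on Mueller Hinton agar, pH 7.4 ± 0.2 at 25 °C. Whatman No. 2 discs (5 mm) were heat-sterilized at 160 °C for 30 min, loaded with DMSO test solution at 100 µg/10 µL and dried, then laid on the agar. Plates were held 1 h in the refrigerator for diffusion, then incubated 24 h at 37 °C. Inhibition zone diameter was read in mm. DMSO served as solvent control; ciprofloxacin disc as reference.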

Candida albicans = experiment: Antifungal activity against Candida albicans ATCC 10231 at 100 ug/mL after 24 hrs by disk diffusion method; assay type: functional; conditions: ATCC 10231, 24 h, read-out: DIZ
In short: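 Disc diffusion as for the antibacterial test, on agar medium of glucose, peptone and Sabouraud dextrose agar in distilled water, pH 5.5 ± 0.2 at 25 °C. Sterilized 5 mm paper discs were loaded with DMSO test solution at 100 µg/10 µL and dried. Plates were held 1 h refrigerated, then incubated 24 h at 37 °C. Zone of inhibition was measured in mm.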

Escherichia coli = experiment: Antibacterial activity against Escherichia coli ATCC 25922 at 100 ug/mL after 24 hrs by disk diffusion method; assay type: functional, organism-based; in short: as §1

| Compound | zone of inhibition at 100 µg/mL (Staphylococcus aureus) [mm] | zone of inhibition at 100 µg/mL (Candida albicans) [mm] | Activity (Escherichia coli) |
| --- | --- | --- | --- |
| Clc1ccc(Cn2cc(Cn3cc(C(c4ccccc4)c4cn(Cc5cn(Cc6ccc(Cl)cc6)nn5)c5ccccc45)c4ccccc43)nn2)cc1 | 17 | 20 | inactive |
| COc1ccc(Cn2cc(Cn3cc(C(c4ccccc4)c4cn(Cc5cn(Cc6ccc(OC)cc6)nn5)c5ccccc45)c4ccccc43)nn2)cc1 | 18 | 16 | inactive |
| COc1ccc(C(c2cn(Cc3cn(Cc4ccccc4)nn3)c3ccccc23)c2cn(Cc3cn(Cc4ccccc4)nn3)c3ccccc23)cc1 | 19 | 17 | inactive |
| Cc1c(C(c2ccc(Cl)cc2)c2c(C)n(Cc3cn(Cc4ccccc4)nn3)c3ccccc23)c2ccccc2n1Cc1cn(Cc2ccccc2)nn1 | 20 | 18 | inactive |
| COc1ccc(C(c2cn(Cc3cn(Cc4ccccc4)nn3)c3ccc(Br)cc23)c2cn(Cc3cn(Cc4ccccc4)nn3)c3ccc(Br)cc23)cc1 | 20 | 16 | inactive |
| Clc1ccc(Cn2cc(Cn3cc(C(c4ccc(Cl)cc4)c4cn(Cc5cn(Cc6ccc(Cl)cc6)nn5)c5ccccc45)c4ccccc43)nn2)cc1 | 20 | 16 | inactive |
| Cc1c(C(c2ccc(Cl)cc2)c2c(C)n(Cc3cn(Cc4ccc(Cl)cc4)nn3)c3ccccc23)c2ccccc2n1Cc1cn(Cc2ccc(Cl)cc2)nn1 | 19 | 18 | inactive |
| COc1ccc(C(c2cn(Cc3cn(Cc4ccc(Cl)cc4)nn3)c3ccccc23)c2cn(Cc3cn(Cc4ccc(Cl)cc4)nn3)c3ccccc23)cc1 | 16 | 21 | inactive |
| Cc1c(C(c2ccccc2)c2c(C)n(Cc3cn(Cc4ccc(Cl)cc4)nn3)c3ccccc23)c2ccccc2n1Cc1cn(Cc2ccc(Cl)cc2)nn1 | 17 | 19 | inactive |
| Clc1ccc(Cn2cc(Cn3cc(C(c4ccccc4)c4cn(Cc5cn(Cc6ccc(Cl)cc6)nn5)c5ccc(Br)cc45)c4cc(Br)ccc43)nn2)cc1 | 16 | 21 | inactive |
| Brc1ccc2c(c1)c(C(c1ccccc1)c1cn(Cc3cn(Cc4ccccc4)nn3)c3ccc(Br)cc13)cn2Cc1cn(Cc2ccccc2)nn1 | 16 | 21 | inactive |
| c1ccc(Cn2cc(Cn3cc(C(c4ccccc4)c4cn(Cc5cn(Cc6ccccc6)nn5)c5ccccc45)c4ccccc43)nn2)cc1 | 20 | 16 | inactive |
| O=C(O)c1cn(C2CC2)c2cc(N3CCNCC3)c(F)cc2c1=O [CIPROFLOXACIN] | 22 |  |  |
| COc1ccc(Cn2cc(Cn3cc(C(c4ccc(OC)cc4)c4cn(Cc5cn(Cc6ccc(OC)cc6)nn5)c5ccccc45)c4ccccc43)nn2)cc1 | 18 | 16 | inactive |
| CC(=O)N1CCN(c2ccc(OCC3COC(Cn4ccnc4)(c4ccc(Cl)cc4Cl)O3)cc2)CC1 (configuration not stated) [KETOCONAZOLE] |  | 24 |  |
| Cc1c(C(c2ccccc2)c2c(C)n(Cc3cn(Cc4ccccc4)nn3)c3ccccc23)c2ccccc2n1Cc1cn(Cc2ccccc2)nn1 | 20 | 16 | inactive |
| COc1ccc(C(c2c(C)n(Cc3cn(Cc4ccc(Cl)cc4)nn3)c3ccccc23)c2c(C)n(Cc3cn(Cc4ccc(Cl)cc4)nn3)c3ccccc23)cc1 | 16 | 20 | inactive |

Source: ChEMBL document CHEMBL1136949, “Regioselective synthesis and biological evaluation of bis(indolyl)methane derivatized 1,4-disubstituted 1,2,3-bistriazoles as anti-infective agents” (2009)
